Data: ChEMBL document CHEMBL3352770, “Click chemistry inspired synthesis and bioevaluation of novel triazolyl derivatives of osthol as potent cytotoxic agents” (Eur J Med Chem, 2014)

Assays:
COLO 205 [1] = test: Cytotoxicity against human COLO205 cells after 24 hrs by MTT assay; type: functional, cell-based; settings: COLO 205, 24 h
How it was run: (§1)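 Cells kept in DMEM with 10% foetal calf serum, penicillin and streptomycin, at 37 °C under 5% CO2. For assays serum lowered to 3%. Cells treated with test material at 0.04–60 µM for 24 h, then MTT (250 µg/mL) for 3 h. Formazan OD read at 570 nm. IC50 by non-linear regression, mean of triplicates. BEZ-235 as positive control.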

[2] = Cytotoxicity against human HCT116 cells after 24 hrs by MTT assay; type: functional, cell-based; settings: HCT-116, 24 h; how it was run: as §1
T47D = test: Cytotoxicity against human T47D cells after 24 hrs by MTT assay; type: functional, cell-based; how it was run: as §1
[3] = Cytotoxicity against human NCI-H322 cells after 24 hrs by MTT assay; type: functional, cell-based; settings: NCI-H322, 24 h; how it was run: as §1
A549 = test: Cytotoxicity against human A549 cells after 24 hrs by MTT assay; type: functional, cell-based; settings: A549, 24 h; how it was run: as §1
[4] = Cytotoxicity against human PC3 cells after 24 hrs by MTT assay; type: functional, cell-based; settings: PC-3, 24 h; how it was run: as §1
A-431 = test: Cytotoxicity against human A431 cells after 24 hrs by MTT assay; type: functional, cell-based; settings: A-431, 24 h; how it was run: as §1
COLO 205 [5] = test: Induction of apoptosis in human COLO205 cells assessed as accumulation at subG1 phase at 1 uM after 48 hrs by propidium iodide staining based flow cytometry (reference value: 12%); type: functional
COLO 205 [6] = test: Induction of cell cycle arrest in human COLO205 cells assessed as accumulation at G1 phase at 1 uM after 48 hrs by propidium iodide staining based flow cytometry (reference value: 45.7%); type: functional
COLO 205 [7] = test: Induction of cell cycle arrest in human COLO205 cells assessed as accumulation at S phase at 1 uM after 48 hrs by propidium iodide staining based flow cytometry (reference value: 13.8%); type: functional
COLO 205 [8] = test: Induction of cell cycle arrest in human COLO205 cells assessed as accumulation at G2 phase at 1 uM after 48 hrs by propidium iodide staining based flow cytometry (reference value: 13.2%); type: functional
COLO 205 [9] = test: Induction of apoptosis in human COLO205 cells assessed as accumulation at subG1 phase at 5 uM after 48 hrs by propidium iodide staining based flow cytometry (reference value: 12%); type: functional
How it was run: (§2)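 Colo-205 seeded at 5 × 10⁵ cells/ml in 6-well plates and grown 24 h. Treated at 1, 5, 10 and 25 µM for 48 h. Harvested, washed in PBS, fixed in 70% ethanol overnight at −20 °C. Stained 30 min in the dark with PI, EDTA, RNase and Triton X-100 in PBS. DNA content by flow cytometry, sub-G1 taken as apoptotic. Untreated/DMSO negative control; camptothecin 1 µM positive control; two experiments.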

COLO 205 [10] = test: Induction of cell cycle arrest in human COLO205 cells assessed as accumulation at G1 phase at 5 uM after 48 hrs by propidium iodide staining based flow cytometry (reference value: 45.7%); type: functional; how it was run: as §2
COLO 205 [11] = test: Induction of cell cycle arrest in human COLO205 cells assessed as accumulation at S phase at 5 uM after 48 hrs by propidium iodide staining based flow cytometry (reference value: 13.8%); type: functional; how it was run: as §2
COLO 205 [12] = test: Induction of cell cycle arrest in human COLO205 cells assessed as accumulation at G2 phase at 5 uM after 48 hrs by propidium iodide staining based flow cytometry (reference value: 13.2%); type: functional; how it was run: as §2
COLO 205 [13] = test: Induction of apoptosis in human COLO205 cells assessed as accumulation at subG1 phase at 10 uM after 48 hrs by propidium iodide staining based flow cytometry (reference value: 12%); type: functional; how it was run: as §2
COLO 205 [14] = test: Induction of cell cycle arrest in human COLO205 cells assessed as accumulation at G1 phase at 10 uM after 48 hrs by propidium iodide staining based flow cytometry (reference value: 45.7%); type: functional; how it was run: as §2
COLO 205 [15] = test: Induction of cell cycle arrest in human COLO205 cells assessed as accumulation at S phase at 10 uM after 48 hrs by propidium iodide staining based flow cytometry (reference value: 13.8%); type: functional; how it was run: as §2
COLO 205 [16] = test: Induction of cell cycle arrest in human COLO205 cells assessed as accumulation at G2 phase at 10 uM after 48 hrs by propidium iodide staining based flow cytometry (reference value: 13.2%); type: functional; how it was run: as §2
COLO 205 [17] = test: Induction of apoptosis in human COLO205 cells assessed as accumulation at subG1 phase at 25 uM after 48 hrs by propidium iodide staining based flow cytometry (reference value: 12%); type: functional; how it was run: as §2
COLO 205 [18] = test: Induction of cell cycle arrest in human COLO205 cells assessed as accumulation at G1 phase at 25 uM after 48 hrs by propidium iodide staining based flow cytometry (reference value: 45.7%); type: functional; how it was run: as §2
COLO 205 [19] = test: Induction of cell cycle arrest in human COLO205 cells assessed as accumulation at S phase at 25 uM after 48 hrs by propidium iodide staining based flow cytometry (reference value: 13.8%); type: functional; how it was run: as §2
COLO 205 [20] = test: Induction of cell cycle arrest in human COLO205 cells assessed as accumulation at G2 phase at 25 uM after 48 hrs by propidium iodide staining based flow cytometry (reference value: 13.2%); type: functional; how it was run: as §2
COLO 205 [21] = test: Induction of mitochondrial membrane potential loss in human COLO205 cells at 1 uM after 48 hrs by Rh-123 staining based flow cytometry (reference value: 12.4%); type: functional
COLO 205 [22] = test: Induction of mitochondrial membrane potential loss in human COLO205 cells at 5 uM after 48 hrs by Rh-123 staining based flow cytometry (reference value: 12.4%); type: functional
COLO 205 [23] = test: Induction of mitochondrial membrane potential loss in human COLO205 cells at 10 uM after 48 hrs by Rh-123 staining based flow cytometry (reference value: 12.4%); type: functional
COLO 205 [24] = test: Induction of mitochondrial membrane potential loss in human COLO205 cells at 25 uM after 48 hrs by Rh-123 staining based flow cytometry (reference value: 12.4%); type: functional
COLO 205 [25] = test: Induction of apoptosis in human COLO205 cells assessed as accumulation at subG1 phase after 48 hrs by propidium iodide staining based flow cytometry; type: functional, cell-based; how it was run: as §2

Structure (SMILES): COc1ccc(/C=C\C(=O)O)c(OCc2cn(-c3ccccc3)nn2)c1CC=C(C)C
- IC50 (COLO 205 [1]): 32.3 µM
- IC50 [2]: 26 µM
- IC50 (T47D): 34.1 µM
- IC50 [3]: 29.2 µM
- IC50 (A549): 40.5 µM
- IC50 [4]: 35 µM
- IC50 (A-431): 21.2 µM

Structure (SMILES): COc1ccc(/C=C\C(=O)O)c(OCc2cn(-c3cccnc3Cl)nn2)c1CC=C(C)C
- IC50 [2]: 23 µM
- IC50 [3]: 42.2 µM
- IC50 (A549): 5.6 µM
- IC50 (A-431): 32.6 µM

Structure (SMILES): COc1ccc(/C=C\C(=O)O)c(OCc2cn(-c3cccc(C#N)c3)nn2)c1CC=C(C)C
- IC50 (COLO 205 [1]): 26.8 µM
- IC50 [2]: 35.3 µM
- IC50 (T47D): 19.2 µM
- IC50 [3]: 26.5 µM
- IC50 [4]: 45.5 µM
- IC50 (A-431): 22.9 µM

Structure (SMILES): COc1ccc(/C=C\C(=O)O)c(OCc2cn(-c3cccc([N+](=O)[O-])c3)nn2)c1CC=C(C)C
- IC50 (COLO 205 [1]): 6.9 µM
- IC50 [2]: 27.3 µM
- IC50 (T47D): 15.4 µM
- IC50 [3]: 43.2 µM
- IC50 [4]: 42.1 µM
- IC50 (A-431): 18.4 µM

Structure (SMILES): COc1ccc(/C=C\C(=O)O)c(OCc2cn(-c3ccc(NC(=O)c4ccccc4)cc3)nn2)c1CC=C(C)C
- IC50 (COLO 205 [1]): 20.3 µM
- IC50 [2]: 16.4 µM
- IC50 (T47D): 23.3 µM
- IC50 [3]: 17.2 µM
- IC50 (A549): 42.7 µM
- IC50 (A-431): 21.2 µM

Structure (SMILES): Cn1c(=O)n(-c2ccc(C(C)(C)C#N)cc2)c2c3cc(-c4cnc5ccccc5c4)ccc3ncc21 [DACTOLISIB]
- IC50 [2]: 0.044 µM
- IC50 (T47D): 11.2 µM
- IC50 [3]: 10.3 µM
- IC50 [4]: 12.3 µM
- IC50 (A-431): 12.5 µM

Structure (SMILES): COc1ccc(/C=C\C(=O)O)c(OCc2cn(-c3ccc(NC(C)=O)cc3)nn2)c1CC=C(C)C
- IC50 (COLO 205 [1]): 22.6 µM
- IC50 (T47D): 17.4 µM
- IC50 [3]: 45.7 µM
- IC50 (A-431): 23.4 µM

Structure (SMILES): COc1ccc(/C=C\C(=O)O)c(OCc2cn(-c3ccc(CC#N)cc3)nn2)c1CC=C(C)C
- IC50 (COLO 205 [1]): 1.3 µM
- IC50 [2]: 4.9 µM
- IC50 (T47D): 3.6 µM
- IC50 [3]: 41 µM
- IC50 (A549): 35.2 µM
- IC50 [4]: 26.4 µM
- IC50 (A-431): 7.2 µM
- Activity (COLO 205 [5]): 12.5%
- Activity (COLO 205 [6]): 46.4%
- Activity (COLO 205 [7]): 13.9%
- Activity (COLO 205 [8]): 12.9%
- Activity (COLO 205 [9]): 15.2%
- Activity (COLO 205 [10]): 46.8%
- Activity (COLO 205 [11]): 16.1%
- Activity (COLO 205 [12]): 11.5%
- Activity (COLO 205 [13]): 15.7%
- Activity (COLO 205 [14]): 45%
- Activity (COLO 205 [15]): 14.7%
- Activity (COLO 205 [16]): 11.2%
- Activity (COLO 205 [17]): 24.1%
- Activity (COLO 205 [18]): 38.5%
- Activity (COLO 205 [19]): 13.2%
- Activity (COLO 205 [20]): 10.4%
- Activity (COLO 205 [21]): 24.4%
- Activity (COLO 205 [22]): 26.9%
- Activity (COLO 205 [23]): 29.7%
- Activity (COLO 205 [24]): 29.9%
- Activity (COLO 205 [25]): Dose-dependent effect

Structure (SMILES): COc1ccccc1-n1cc(COc2c(/C=C\C(=O)O)ccc(OC)c2CC=C(C)C)nn1
- IC50 (COLO 205 [1]): 12.2 µM
- IC50 [2]: 32.2 µM
- IC50 [3]: 41.5 µM
- IC50 (A549): 43 µM
- IC50 (A-431): 32.6 µM

Structure (SMILES): COc1ccc(/C=C\C(=O)O)c(OCc2cn(-c3ccc(CO)cc3)nn2)c1CC=C(C)C
- IC50 (COLO 205 [1]): 19.3 µM
- IC50 [2]: 31.7 µM
- IC50 (T47D): 40 µM
- IC50 [3]: 27.1 µM
- IC50 [4]: 28.3 µM
- IC50 (A-431): 16.4 µM

Structure (SMILES): COc1ccc(/C=C\C(=O)O)c(OCc2cn(-c3ccccc3F)nn2)c1CC=C(C)C
- IC50 (COLO 205 [1]): 14.5 µM
- IC50 (T47D): 11 µM
- IC50 [3]: 45.6 µM
- IC50 [4]: 24.2 µM
- IC50 (A-431): 12.4 µM

Structure (SMILES): COc1ccc2ccc(=O)oc2c1CC=C(C)C [OSTHOLE]
- IC50 (COLO 205 [1]): > 60 µM
- IC50 [2]: 30.2 µM
- IC50 (T47D): 42.4 µM
- IC50 [3]: 30.9 µM
- IC50 (A549): 46.2 µM
- IC50 [4]: 24.8 µM
- IC50 (A-431): 23.2 µM
